Experimental data from ChEMBL document CHEMBL4028903 (J Med Chem, 2017).
Activity calls are given as the source filed them. No cut-off for these calls is given here.

How the values were obtained:
[1] = Drug uptake in Sprague-Dawley rat liver at 0.003 mg/kg, po qd administered via gavage measured 7 hrs post last dose on day 14 by LC-MS/MS analysis; assay type: ADME, organism-based; settings: read-out: Drug uptake
Outline: (§1)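 Drug concentration in liver was quantified from tissue homogenates, so these are total levels. Unbound liver concentration was not determined.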

[2] = system: Mus musculus; experiment: Drug metabolism in mouse assessed as glycine conjugated metabolite formation at 5 mg/kg, iv or 10 mg/kg, po administered via gavage by LC-MS/MS analysis; assay type: ADME, organism-based; settings: in vivo
[3] = Protein binding in dog plasma at 0.5 mg/kg, iv or 2 mg/kg, po administered via gavage by LC-MS/MS analysis; assay type: ADME, organism-based, Canis lupus familiaris; settings: read-out: PPB
[4] = system: Rattus norvegicus; experiment: Dose normalized AUC (0 to 24 hrs) in Sprague-Dawley rat at 1 mg/kg, po qd administered via gavage measured on day 1 by LC-MS/MS analysis; assay type: ADME, organism-based; settings: in vivo
[5] = Drug uptake in Sprague-Dawley rat plasma at 1 mg/kg, po qd administered via gavage measured 7 hrs post last dose on day 14 by LC-MS/MS analysis; assay type: ADME, organism-based
[6] = AUC in mouse at 10 mg/kg, po administered via gavage by LC-MS/MS analysis; assay type: ADME, organism-based; settings: in vivo
Outline: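 Single oral dose given as a suspension in 0.5% methylcellulose, 0.5% Tween80 and 99% water. Doses were 10 mg/kg in mouse, 1 mg/kg in rat and 2 mg/kg in dog.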

[7] = system: Rattus norvegicus; experiment: In vivo agonist activity at FXR in po dosed Sprague-Dawley rat assessed as reduction in serum triglyceride level administered once daily for 14 days measured 24 hrs post last dose; assay type: functional, organism-based
[8] = Cmax in Sprague-Dawley rat at 0.03 mg/kg, po qd administered via gavage measured on day 1 by LC-MS/MS analysis; assay type: ADME, organism-based; parameters: dose 0.03 mg/kg, route oral; settings: in vivo
[9] = system: Rattus norvegicus; experiment: In vivo agonist activity at FXR in po dosed Sprague-Dawley rat assessed as induction of BSEP mRNA level in liver administered once daily for 14 days measured 7 hrs post last dose on day 14 by qPCR analysis; assay type: functional
[10] = system: Rattus norvegicus; experiment: In vivo agonist activity at FXR in Sprague-Dawley rat assessed as serum triglyceride level at 0.3 mg/kg, po administered once daily for 14 days measured 24 hrs post last dose; assay type: functional
[11] = system: Rattus norvegicus; experiment: In vivo agonist activity at FXR in po dosed Sprague-Dawley rat assessed as downregulation of CYP8B1 mRNA level in liver administered once daily for 14 days measured 7 hrs post last dose on day 14 by qPCR analysis; assay type: functional
[12] = system: Rattus norvegicus; experiment: Drug metabolism in rat assessed as glycine conjugated metabolite formation at 3 mg/kg, iv or 1 mg/kg, po administered via gavage by LC-MS/MS analysis; assay type: ADME, organism-based; settings: in vivo
[13] = Drug uptake in Sprague-Dawley rat liver at 0.03 mg/kg, po qd administered via gavage measured 1 hr post last dose on day 14 by LC-MS/MS analysis; assay type: ADME, organism-based; settings: read-out: Drug uptake; outline: as §1
[14] = Drug uptake in Sprague-Dawley rat plasma at 0.01 mg/kg, po qd administered via gavage measured 7 hrs post last dose on day 14 by LC-MS/MS analysis; assay type: ADME, organism-based
[15] = Drug uptake in Sprague-Dawley rat liver at 0.003 mg/kg, po qd administered via gavage measured 1 hr post last dose on day 14 by LC-MS/MS analysis; assay type: ADME, organism-based; settings: read-out: Drug uptake; outline: as §1
[16] = Half life in rat at 3 mg/kg, iv by LC-MS/MS analysis; assay type: ADME, organism-based; settings: in vivo
Outline: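 Single IV dose given as a solution. Mouse and rat received it in 75% PEG300:25% D5W. Dog received it in 20% PEG300, 5% solutol and 75% carbonate buffer pH = 8. Plasma was sampled for PK parameters.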

[17] = AUC in rat at 10 mg/kg, po administered via gavage by LC-MS/MS analysis; assay type: ADME, organism-based; settings: in vivo
Outline: (§2)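 Rats were dosed IV as a solution in 75% PEG300:25% D5W, or orally as a suspension in 0.5% methylcellulose, 0.5% Tween80 and 99% water.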

[18] = system: Rattus norvegicus; experiment: Dose normalized AUC (0 to 24 hrs) in Sprague-Dawley rat at 3 mg/kg, po qd administered via gavage measured on day 11 by LC-MS/MS analysis; assay type: ADME, organism-based; settings: in vivo
[19] = system: Rattus norvegicus; experiment: In vivo agonist activity at FXR in Sprague-Dawley rat assessed as induction of FGF15 mRNA level in ileum at 0.01 mg/kg, po qd for 14 days measured 7 hrs post last dose on day 14 by qPCR analysis; assay type: functional, organism-based
[20] = Cmax in Sprague-Dawley rat at 0.1 mg/kg, po qd administered via gavage measured on day 1 by LC-MS/MS analysis; assay type: ADME, organism-based; parameters: dose 0.1 mg/kg, route oral; settings: in vivo
[21] = system: Rattus norvegicus; experiment: Dose normalized AUC (0 to 24 hrs) in Sprague-Dawley rat at 0.03 mg/kg, po qd administered via gavage measured on day 11 by LC-MS/MS analysis; assay type: ADME, organism-based; settings: in vivo
[22] = AUC (0 to 24 hrs) in Sprague-Dawley rat at 0.01 mg/kg, po qd administered via gavage measured on day 1 by LC-MS/MS analysis; assay type: ADME, organism-based; parameters: dose 0.01 mg/kg, time < 24 hr, route oral; settings: in vivo
[23] = Clearance in rat at 3 mg/kg, iv by LC-MS/MS analysis; assay type: ADME, organism-based; settings: in vivo; outline: as §2
[24] = Cmax in Sprague-Dawley rat at 0.3 mg/kg, po qd administered via gavage measured on day 11 by LC-MS/MS analysis; assay type: ADME, organism-based; parameters: dose 0.3 mg/kg, route oral; settings: in vivo
[25] = system: Rattus norvegicus; experiment: Dose normalized AUC (0 to 24 hrs) in Sprague-Dawley rat at 0.003 mg/kg, po qd administered via gavage measured on day 1 by LC-MS/MS analysis; assay type: ADME, organism-based; settings: in vivo
[26] = system: Rattus norvegicus; experiment: Dose normalized AUC (0 to 24 hrs) in Sprague-Dawley rat at 0.01 mg/kg, po qd administered via gavage measured on day 11 by LC-MS/MS analysis; assay type: ADME, organism-based; settings: in vivo
[27] = system: Rattus norvegicus; experiment: In vivo agonist activity at FXR in po dosed Sprague-Dawley rat assessed as induction of SHP mRNA level in liver administered once daily for 14 days measured 7 hrs post last dose on day 14 by qPCR analysis; assay type: functional
[28] = molecular target: T1, Bile acid receptor (Rattus norvegicus) (UniProt Q62735); experiment: Agonist activity at FXR in rat primary hepatocytes assessed as induction of SHP mRNA level after 24 hrs by qPCR analysis; assay type: cell-based
T1 sequence (whole entry): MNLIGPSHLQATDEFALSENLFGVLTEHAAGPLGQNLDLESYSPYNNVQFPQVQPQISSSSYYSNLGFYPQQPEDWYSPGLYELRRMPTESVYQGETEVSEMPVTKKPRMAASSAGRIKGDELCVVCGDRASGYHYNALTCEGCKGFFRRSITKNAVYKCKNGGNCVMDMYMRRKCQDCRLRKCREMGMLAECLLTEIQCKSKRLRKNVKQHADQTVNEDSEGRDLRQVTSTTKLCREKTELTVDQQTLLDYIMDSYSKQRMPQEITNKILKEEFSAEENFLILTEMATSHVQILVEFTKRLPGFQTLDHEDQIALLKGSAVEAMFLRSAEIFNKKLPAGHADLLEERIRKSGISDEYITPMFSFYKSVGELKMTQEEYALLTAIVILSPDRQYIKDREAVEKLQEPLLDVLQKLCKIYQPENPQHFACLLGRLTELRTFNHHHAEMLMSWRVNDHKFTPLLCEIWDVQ

## O=C(O)c1cc(F)c2nc(N3C4CCC3CC(OCc3c(-c5ccccc5OC(F)(F)F)noc3C3CC3)C4)sc2c1 (stereo not drawn)
[1]
  concentration at 7 h: 2.3 nM
[2]
  Drug metabolism: Metabolite_Notdetected
[3]
  fraction unbound: 0.001
[4]
  AUC/dose: 461 nM·h
[5]
  concentration at 7 h: 40.5 nM
[6]
  AUC: 4.79 µM·h
[7]
  Activity: Dose-dependent effect
[8]
  Cmax: 1.5 nM
[9]
  ED50: 0.02 mg/kg
[10]
  Activity: 79%
[11]
  ED50: 0.01 mg/kg
[12]
  Drug metabolism: Metabolite_Notdetected
[13]
  concentration at 1 h: 11.9 nM
[14]
  concentration at 7 h: 0.31 nM
[15]
  concentration at 1 h: 2.92 nM
[16]
  half-life: 3.7 h
[17]
  AUC: 6.04 µM·h
[18]
  AUC/dose: 563 nM·h
[19]
  Activity: Active
[20]
  Cmax: 4.6 nM
[21]
  AUC/dose: 658 nM·h
[22]
  AUC(0-t) at 24 h: 0.004 µM·h
[23]
  clearance: 9 to 9.3 mL/min/kg
[24]
  Cmax: 14.8 nM
[25]
  AUC/dose: 668 nM·h
[26]
  AUC/dose: 496 nM·h
[27]
  ED50: 0.02 mg/kg
[28]
  Activity: Dose-dependent effect
